Data from ChEMBL document CHEMBL1125273, “Synthesis and biological evaluation of quinocarcin derivatives: thioalkyl-substituted quinones and hydroquinones” (J Med Chem, 1991).
Converted amounts (≈) assume the structure as drawn.

What was measured:
[1] = Antitumor activity in vivo in CD2F1 mice measured in terms of percent increase in lifespan calculated at a dose of 6.25 mg/kg intraperitoneally on day one.; type: functional; details: Mus musculus, ip, route intraperitoneal
Summary of the method: (§1)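 P388 lymphocytic leukemia cells (1×10^6) were implanted ip into CD2F1 mice (about 22 g), five mice per group. Drug was given ip from the day after implantation, either once (day 1) or daily on days 1–5. ILS = (T/C − 1) × 100, where T and C are the median survival times of treated and control mice.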

[2] = Antitumor activity in vivo in CD2F1 mice measured in terms of percent increase in lifespan calculated at a dose of 3.13 mg/kg intraperitoneally on days 1-5.; type: functional; details: Mus musculus, ip, route intraperitoneal; summary of the method: as §1
Co-3 [3] = assay: Ratio of ILS tested compound/quinocarcin against Co-3 tumor cell line implanted subcutaneously in mice and the compound administered intravenously at a dose of 5.58 mg/kg on days 1-5.; type: functional, Homo sapiens; details: route intravenous
Co-3 [4] = assay: Ratio of ILS tested compound/quinocarcin against Co-3 tumor cell line implanted subcutaneously in mice and the compound administered intravenously at a dose of 9.18 mg/kg on days 1-5.; type: functional, Homo sapiens; details: route intravenous
HeLa = assay: In vitro concentration required to inhibit the growth of HeLa S3 cells by 50%; type: functional, cell-based; details: Homo sapiens
Summary of the method: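 HeLa S3 cells (5 × 10⁴) seeded in Eagle's MEM with 10% FBS and 0.06 mg/mL kanamycin; graded drug concentrations, diluted in growth medium, added 24 h after seeding. Incubated 72 h at 37 °C, humidified 5% CO₂. Monolayers then washed, detached with 0.05% trypsin/0.02% EDTA and counted electronically; IC50 taken as concentration giving 50% growth inhibition.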

CCRF S-180 [5] = assay: Ratio of ILS tested compound/quinocarcin against murine sarcoma S-180 tumor cell line implanted subcutaneously in mice and the compound administered intravenously at a dose of 5.85 mg/kg on days 1-5.; type: functional, Mus musculus; details: route intravenous
St-4 [6] = assay: Ratio of ILS tested compound/quinocarcin against St-4 tumor cell line implanted subcutaneously in mice and the compound administered intravenously at a dose of 5.58 mg/kg on days 1-5.; type: functional, Homo sapiens; details: route intravenous
St-4 [7] = assay: Ratio of ILS tested compound/quinocarcin against St-4 tumor cell line implanted subcutaneously in mice and the compound administered intravenously at a dose of 9.18 mg/kg on days 1-5.; type: functional, Homo sapiens; details: route intravenous
Homo sapiens [8] = assay: Ratio of ILS tested compound/quinocarcin against human mammary carcinoma MX-1 cell line implanted subcutaneously in mice and the compound administered intravenously at a dose of 3.55 mg/kg on days 1-5.; type: functional; details: route intravenous
Homo sapiens [9] = assay: Ratio of ILS tested compound/quinocarcin against human mammary carcinoma MX-1 cell line implanted subcutaneously in mice and the compound administered intravenously at a dose of 5.58 mg/kg on days 1-5.c means number of cured mice.; type: functional; details: route intravenous
[10] = Ratio of the ILS tested compound/quinocarcin was determined for day one in CD2F1 mice.; type: functional, Mus musculus
Summary of the method: (§2)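 CD2F1 mice (5 per group) received 10^6 P388 cells ip. Drug was given ip on day 1 or on days 1–5. ILS was taken as (T/C − 1) × 100 from median survival times, and each compound's ILS was divided by the ILS of quinocarcin.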

[11] = Ratio of the ILS tested compound/quinocarcin was determined in CD2F1 mice on days 1-5.; type: functional, Mus musculus; summary of the method: as §2
[12] = Antitumor activity in vivo in CD2F1 mice measured in terms of percent increase in lifespan calculated at a dose of 12.5 mg/kg intraperitoneally on days 1-5.; type: functional; details: Mus musculus, ip, route intraperitoneal; summary of the method: as §1
[13] = Antitumor activity in vivo in CD2F1 mice measured in terms of percent increase in lifespan calculated at a dose of 25 mg/kg intraperitoneally on day one.; type: functional; details: Mus musculus, ip, route intraperitoneal; summary of the method: as §1
CCRF S-180 [14] = assay: Ratio of ILS tested compound/quinocarcin against murine sarcoma S-180 tumor cell line implanted subcutaneously in mice and the compound administered intravenously at a dose of 12.5 mg/kg on days 1-5.; type: functional, Mus musculus; details: route intravenous
Homo sapiens [15] = assay: Ratio of ILS tested compound/quinocarcin against human mammary carcinoma MX-1 cell line implanted subcutaneously in mice and the compound administered intravenously at a dose of 5.96 mg/kg on days 1-5.; type: functional; details: route intravenous
Homo sapiens [16] = assay: Ratio of ILS tested compound/quinocarcin against human mammary carcinoma MX-1 cell line implanted subcutaneously in mice and the compound administered intravenously at a dose of 9.35 mg/kg on days 1-5.; type: functional; details: route intravenous
[17] = Antitumor activity in vivo in CD2F1 mice measured in terms of percent increase in lifespan calculated at a dose of 6.25 mg/kg intraperitoneally on days 1-5.; type: functional; details: Mus musculus, ip, route intraperitoneal; summary of the method: as §1
[18] = Antitumor activity in vivo in CD2F1 mice measured in terms of percent increase in lifespan calculated at a dose of 12.5 mg/kg intraperitoneally on day one.; type: functional; details: Mus musculus, ip, route intraperitoneal; summary of the method: as §1
CCRF S-180 [19] = assay: Ratio of ILS tested compound/quinocarcin against murine sarcoma S-180 tumor cell line implanted subcutaneously in mice and the compound administered intravenously at a dose of 4.41 mg/kg on days 1-5.; type: functional, Mus musculus; details: route intravenous
Homo sapiens [20] = assay: Ratio of ILS tested compound/quinocarcin against human mammary carcinoma MX-1 cell line implanted subcutaneously in mice and the compound administered intravenously at a dose of 4.41 mg/kg on days 1-5.; type: functional; details: route intravenous
[21] = Antitumor activity in vivo in CD2F1 mice measured in terms of percent increase in lifespan calculated at a dose of 200 mg/kg intraperitoneally on day one.; type: functional; details: Mus musculus, ip, route intraperitoneal; summary of the method: as §1
[22] = Antitumor activity in vivo in CD2F1 mice measured in terms of percent increase in lifespan calculated at a dose of 37.5 mg/kg intraperitoneally on day one.; type: functional; details: Mus musculus, ip, route intraperitoneal; summary of the method: as §1

CSC1=C(SC)C(=O)C2=C(C[C@H]3[C@H]4[C@H](C(=O)O)C[C@@H](C5OC[C@@H]2N53)N4C)C1=O (some centres not stated)
ILS at 6.25 mg/kg [1]: 48% | ILS at 3.13 mg/kg [2]: 91% | T/C (Co-3 [3]): 0.43 | T/C (Co-3 [4]): 0.21 | IC50 (HeLa): 0.019 µg/mL (≈ 0.045 µM) | T/C (CCRF S-180 [5]): 0.86 | T/C (St-4 [6]): 0.56 | T/C (St-4 [7]): 0.2 | T/C (Homo sapiens [8]): 0.21 | T/C (Homo sapiens [9]): 0.006 | R [10]: 1.85 | R [11]: 0.88

CC(C)SC1=C(SC(C)C)C(=O)C2=C(C[C@H]3[C@H]4[C@H](C(=O)O)C[C@@H](C(C#N)N3[C@H]2CO)N4C)C1=O (some centres not stated)
ILS at 12.5 mg/kg [12]: 119% | ILS at 25 mg/kg [13]: 65% | IC50 (HeLa): 0.012 µg/mL (≈ 0.0237 µM) | T/C (CCRF S-180 [14]): 0.37 | T/C (Homo sapiens [15]): 0.83 | T/C (Homo sapiens [16]): 0.22 | R [10]: 1.48 | R [11]: 1.35

CSC1=C(SC)C(=O)C2=C(C[C@H]3[C@H]4[C@H](C(=O)O)C[C@@H](C(C#N)N3[C@H]2CO)N4C)C1=O (some centres not stated)
ILS at 6.25 mg/kg [17]: 71% | ILS at 12.5 mg/kg [18]: 53% | IC50 (HeLa): 0.13 µg/mL (≈ 0.289 µM) | T/C (CCRF S-180 [19]): 1.06 | T/C (Homo sapiens [20]): 0.67 | R [10]: 1.23 | R [11]: 0.59

CCOC(=O)CSc1c(O)c2c(c(O)c1SCC(=O)OCC)[C@H](CO)N1C(C#N)[C@@H]3C[C@@H](C(=O)O)[C@H]([C@@H]1C2)N3C (some centres not stated)
ILS at 200 mg/kg [21]: 37% | IC50 (HeLa): > 10 µg/mL | R [10]: 0.9

COc1c2c(c(OC)c(SC(C)C)c1SC(C)C)[C@@H]1COC3[C@@H]4C[C@@H](C(=O)O)[C@H]([C@H](C2)N31)N4C (some centres not stated)
ILS at 37.5 mg/kg [22]: 9% | IC50 (HeLa): 0.05 µg/mL (≈ 0.0983 µM)
